# Activity calls are given as the source filed them. The rule behind the calls is not given here.
# Key:
# [1] = Tmax in C57 mouse at 50 mg/kg, ip administered as single dose by LC-MS/MS analysis; format: ADME, organism-based; settings: in vivo
# Outline: (§1)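 Male C57 mice, one intraperitoneal dose. Blood drawn from submaxillary vein at 0, 5, 15, 30 min and 1, 2, 4, 8, 12, 24 h. Plasma measured by LC/MS/MS in MRM mode with CA-4 as internal standard. Calibration by weighted linear regression over 0.01–500 ng/mL. Parameters obtained by non-compartmental analysis.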
# [2] = Mean residence time in C57 mouse at 50 mg/kg, ip administered as single dose by LC-MS/MS analysis; format: ADME, organism-based; settings: in vivo; outline: as §1
# SK-OV-3 [3] = assay: Inhibition of tubulin assembly in human SKOV3 cells assessed as disorganized microtubule polymerization at 10 to 1000 nM after 24 hrs by DAPI staining based immunofluorescence microscopic method; format: functional, cell-based
# Outline: (§2)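 SK-OV-3 cells exposed to DMSO or 10, 100 or 1000 nM for 24 h. Fixed in methanol, stained with FITC anti-β-tubulin antibody, counterstained with DAPI, and imaged by confocal microscopy.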
# HeLa = assay: Antiproliferative activity against human HeLa cells after 72 hrs by CCK8 assay; format: functional, cell-based
# Outline: (§3)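 CCK-8 proliferation assay with CA-4 as positive control. IC50 is the concentration giving 50% inhibition of proliferation. Mean ± SEM from three independent experiments.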
# SK-OV-3 [4] = assay: Induction of apoptosis in human SKOV3 cells assessed as necrotic cells at 80 nM after 48 hrs by Annexin-V-FITC/propidium iodide staining based flow cytometry (reference value: 0.67%); format: functional
# SK-OV-3 [5] = assay: Induction of apoptosis in human SKOV3 cells assessed as live cells at 80 nM after 48 hrs by Annexin-V-FITC/propidium iodide staining based flow cytometry (reference value: 94.43%); format: functional
# Mus musculus [6] = assay: Toxicity in Balb/c mouse xenografted with human SKOV3 cells assessed as pathological changes in heart at 50 mg/kg, ip administered every two days for three times by hematoxylin and eosin staining based assay; format: organism-based; settings: in vivo
# Outline: (§4)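 In SK-OV-3 xenografted Balb/c nude mice dosed 50 mg/kg intraperitoneally in 5% DMSO/olive oil every two days, three times, organs were collected and examined after H&E staining.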
# SK-OV-3 [7] = assay: Cell cycle arrest in human SKOV3 cells assessed as accumulation at S phase at 160 nM after 24 hrs by propidium iodide staining based flow cytometry (reference value: 18.09%); format: functional
# Outline: (§5)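 SK-OV-3 cells exposed to 40, 80 or 160 nM for 24 h, with untreated cells as control. Stained with PI and analysed by flow cytometry for phase distribution. Mean ± SEM of three independent experiments; t-test against control.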
# A549 = assay: Antiproliferative activity against human A549 cells after 72 hrs by CCK8 assay; format: functional, cell-based; settings: A549, 72 h; outline: as §3
# SK-OV-3 [8] = assay: Induction of apoptosis in human SKOV3 cells assessed as late apoptotic cells at 40 nM after 48 hrs by Annexin-V-FITC/propidium iodide staining based flow cytometry (reference value: 3.93%); format: functional
# CT26 = assay: Antiproliferative activity against mouse CT26 cells after 72 hrs by CCK8 assay; format: functional, cell-based; settings: CT26, 72 h; outline: as §3
# SK-OV-3 [9] = assay: Induction of apoptosis in human SKOV3 cells assessed as live cells at 40 nM after 48 hrs by Annexin-V-FITC/propidium iodide staining based flow cytometry (reference value: 94.43%); format: functional
# SK-OV-3 [10] = assay: Antiproliferative activity against human SKOV3 cells after 72 hrs by CCK8 assay; format: functional, cell-based; settings: SK-OV-3, 72 h; outline: as §3
# SK-OV-3 [11] = assay: Induction of apoptosis in human SKOV3 cells assessed as late apoptotic cells at 80 nM after 48 hrs by Annexin-V-FITC/propidium iodide staining based flow cytometry (reference value: 3.93%); format: functional
# SK-OV-3 [12] = assay: Cell cycle arrest in human SKOV3 cells assessed as accumulation at S phase at 40 nM after 24 hrs by propidium iodide staining based flow cytometry (reference value: 18.09%); format: functional; outline: as §5
# Mus musculus [13] = assay: Toxicity in Balb/c mouse xenografted with human SKOV3 cells assessed as body weight loss at 50 mg/kg, ip administered every two days for three times measured during compound dosing; format: organism-based; settings: in vivo
# Outline: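 Six-week-old Balb/c nude mice given subcutaneous SK-OV-3 cells in the back. Randomised into three groups at about 200 mm3 tumour size. Dosed 50 mg/kg intraperitoneally in 5% DMSO/olive oil every two days, three times; vehicle group as control. Tumour volume and body weight tracked; six animals per group, mean ± SEM, t-test.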
# SK-OV-3 [14] = assay: Induction of apoptosis in human SKOV3 cells assessed as necrotic cells at 40 nM after 48 hrs by Annexin-V-FITC/propidium iodide staining based flow cytometry (reference value: 0.67%); format: functional
# SK-OV-3 [15] = assay: Inhibition of tubulin assembly in human SKOV3 cells assessed as disorganized spindle formation at 10 to 1000 nM after 24 hrs by DAPI staining based immunofluorescence microscopic method; format: functional, cell-based; outline: as §2
# MCF7 = assay: Antiproliferative activity against human MCF7 cells after 72 hrs by CCK8 assay; format: functional, cell-based; settings: MCF7, 72 h; outline: as §3
# [16] = AUC (0 to infinity) in C57 mouse at 50 mg/kg, ip administered as single dose by LC-MS/MS analysis; format: ADME, organism-based; design: dose 50 mg/kg, time infinity, route intraperitoneal; settings: in vivo; outline: as §1
# SK-OV-3 [17] = assay: Antimigratory activity against human SKOV3 cells assessed as number of migrated cells at 25 nM after 24 hrs by crystal violet staining based transwell migration assay (reference value: 49.3 to 50.7); format: functional
# SK-OV-3 [18] = assay: Induction of apoptosis in human SKOV3 cells assessed as early apoptotic cells at 80 nM after 48 hrs by Annexin-V-FITC/propidium iodide staining based flow cytometry (reference value: 0.97%); format: functional
# SK-OV-3 [19] = assay: Cell cycle arrest in human SKOV3 cells assessed as accumulation at G2/M phase at 160 nM after 24 hrs by propidium iodide staining based flow cytometry (reference value: 14.12%)
# Mus musculus [20] = assay: Area under the first moment curve (0 to 24 hrs) in C57 mouse at 50 mg/kg, ip administered as single dose by LC-MS/MS analysis; format: ADME, organism-based; settings: in vivo; outline: as §1
# Bos taurus [21] = organism: Bos taurus; assay: Inhibition of bovine MAP-rich tubulin polymerization measured every 1 min for 30 mins
# Outline: (§6)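 Purified tubulin polymerization followed at 37 °C by absorbance at 340 nm, read every 1 min for 30 min. Test concentrations 2.5, 10 and 40 µM. CA-4 at 10 µM served as positive control and DMSO (1%, v/v) as vehicle. Polymerization is expressed relative to the vehicle group.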
# SK-OV-3 [22] = assay: Antimigratory activity against human SKOV3 cells assessed as number of migrated cells at 50 nM after 24 hrs by crystal violet staining based transwell migration assay (reference value: 49.3 to 50.7); format: functional
# Bos taurus [23] = organism: Bos taurus; assay: Inhibition of bovine MAP-rich tubulin polymerization at 10 uM measured every 1 min for 30 mins relative to control; outline: as §6
# Mus musculus [24] = assay: Toxicity in Balb/c mouse xenografted with human SKOV3 cells assessed as pathological changes in kidney at 50 mg/kg, ip administered every two days for three times by hematoxylin and eosin staining based assay; format: organism-based; settings: in vivo; outline: as §4
# SK-OV-3 [25] = assay: Antimigratory activity against human SKOV3 cells assessed as wound closure at 80 nM after 24 hrs by microscopy based scratch wound assay (reference value: 79.5 +/- 2.8%); format: functional
# SK-OV-3 [26] = assay: Induction of apoptosis in human SKOV3 cells assessed as early apoptotic cells at 40 nM after 48 hrs by Annexin-V-FITC/propidium iodide staining based flow cytometry (reference value: 0.97%); format: functional
smiles,measurement,setting,value
CCOc1ccc(-c2cn(C)nc2-c2cc(OC)c(OC)c(OC)c2)cc1,Tmax,[1],15 min
same,MRT,[2],90.6 min
same,inhibition,SK-OV-3 [3],Active
same,IC50,HeLa,32.8 nM
same,Activity,SK-OV-3 [4],2.72%
same,Activity,SK-OV-3 [5],73.56%
same,Activity,Mus musculus [6],Non-Toxic
same,Activity,SK-OV-3 [7],26.16%
same,IC50,A549,67 nM
same,Activity,SK-OV-3 [8],6.65%
same,IC50,CT26,58 nM
same,Activity,SK-OV-3 [9],91.03%
same,IC50,SK-OV-3 [10],17 nM
same,Activity,SK-OV-3 [11],18.67%
same,Activity,SK-OV-3 [12],20.99%
same,Activity,Mus musculus [13],Non-Toxic
same,Activity,SK-OV-3 [14],0.97%
same,inhibition,SK-OV-3 [15],Active
same,IC50,MCF7,35.4 nM
same,AUC(0-inf),[16],1170 ng·h/mL
same,Activity,SK-OV-3 [17],27.3
same,Activity,SK-OV-3 [18],5.05%
same,Activity,SK-OV-3 [19],65.79%
same,AUMC,Mus musculus [20],1498 hr.hr.ng/ml
same,inhibition,Bos taurus [21],Dose-dependent effect
same,Activity,SK-OV-3 [22],21.7
same,inhibition,Bos taurus [23],60.4%
same,Activity,Mus musculus [24],Non-Toxic
same,Activity,SK-OV-3 [25],44.3%
same,Activity,SK-OV-3 [26],1.35%
